Test results from PMC3873039 (Anti-Cancer Agents in Medicinal Chemistry, 2013).

Assays:
[1] = tested on: HL60; assay: Cell cycle analysis, propidium iodide flow cytometry; type: cell-based, human; conditions: HL60, IC50 dose, 24 h; for Percentage of cells in S phase of cell cycle (significant accumulation): vehicle control S = 33.6%
Method in brief: (§1)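 Seeded at 0.5 x 10^6 cells per well in 12-well plates and treated 24 h at the IC50 concentration of each test compound from CellTiter-Glo. Cells were pelleted (400 g, 5 min), PBS-washed and fixed in 80% ethanol overnight at -20 °C. Staining used 50 µg/mL PI plus RNase overnight at 4 °C.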

[2] = tested on: K562; assay: CellTiter-Glo luminescent cell viability assay; type: cell-based, human; conditions: K562, 24 h, doses 0, 2, 10, 50, 250, 500 µM, p<0.05
Method in brief: (§2)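 Cells grown in RPMI 1640 with 10% FBS, 1.5 mM L-glutamine and penicillin/streptomycin at 37 °C, 5% CO2. Seeded at 2.5 x 10³ cells/well and exposed 24 h to ethanol-dissolved test compound (0, 2, 10, 50, 250, 500 µM) with 0.1% ethanol vehicle. ATP luminescence normalized to vehicle (100%). IC50 taken from linear regression. Lowest significant dose set by one-way ANOVA/Tukey, p<0.05. Triplicates, three independent experiments.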

[3] = tested on: THP-1; assay: Cell cycle analysis, propidium iodide flow cytometry; type: cell-based, human; conditions: THP-1, IC50 dose, 24 h; for Percentage of cells in G0/G1 phase of cell cycle (significant accumulation): vehicle control G0/G1 = 42.3%
Method in brief: as §1

[4] = tested on: non-tumor cells (CD34+); assay: NucView caspase 3 activity assay by flow cytometry; type: cell-based; conditions: 24 h; for EC50: read-out: AP50 (50% induction of apoptosis), Caspase 3 activity assay (C3); for The lowest dose of polyphenols at which there was a significant induction of apoptosis compared to the vehicle control: CD34+ non-tumour control cells, caspase 3 activity, p<0.05
[5] = tested on: JURKAT; assay: Cell cycle analysis, propidium iodide flow cytometry; type: cell-based, human; conditions: IC50 dose, 24 h, p<0.05
Method in brief: as §1

[6] = tested on: CCRF-CEM; assay: CellTiter-Glo luminescent cell viability assay; type: cell-based, human; conditions: 24 h, doses 0, 2, 10, 50, 250, 500 µM, p<0.05
Method in brief: as §2

[7] = tested on: non-tumor progenitor cells (CD34+); assay: Cell cycle analysis, propidium iodide flow cytometry; type: cell-based; conditions: 24 h, within the IC50 ranges used to treat the leukemic cell lines
[8] = tested on: U937; assay: Hoechst 33342 nuclear morphological analysis of apoptosis; type: cell-based; conditions: Homo sapiens, U-937, 24 h, read-out: AP50 (50% induction of apoptosis), Hoechst 33342 staining (Hoe)
Method in brief: (§3)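 Seeded at 0.5 x 10⁶ cells/well in 12-well plates and treated 24 h. Cells were pelleted (400 g, 5 min, 4 °C), washed in PBS, fixed in 4% paraformaldehyde, cytospun, air-dried, then stained with 10 μg/ml Hoechst 33342 for 10 min in the dark. Fluorescence microscopy: 200 cells counted, scored by condensed/intense nuclei, shrinkage, blebbing and apoptotic bodies. % apoptotic nuclei calculated. AP50 = concentration giving 50% apoptotic cells.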

[9] = tested on: KG1a; assay: as above; type: cell-based; conditions: Homo sapiens, KG-1a, 24 h, read-out: AP50 (50% induction of apoptosis), Hoechst 33342 staining (Hoe)
Method in brief: as §3

[10] = tested on: U937; assay: NucView caspase 3 activity assay by flow cytometry; type: cell-based, human; conditions: for EC50: Homo sapiens, U-937, 24 h, read-out: AP50 (50% induction of apoptosis), Caspase 3 activity assay (C3); for The lowest dose of polyphenols at which there was a significant induction of apoptosis compared to the vehicle control: U937, caspase 3 activity, 24 h, p<0.05
Method in brief: (§4)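 Seeded at 0.5 x 10⁶ cells/well and treated 24 h, with series of 0–50 or 0–250 µM depending on compound. Normalized to vehicle (0% apoptosis). Mean ± STD, three independent experiments in triplicate. One-way ANOVA/Tukey, p<0.05. AP50 = concentration giving 50% apoptotic cells.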

[11] = tested on: HL60; assay: NucView caspase 3 activity assay by flow cytometry; type: cell-based, human; conditions: for The lowest dose of polyphenols at which there was a significant induction of apoptosis compared to the vehicle control: HL60, caspase 3 activity, 24 h, p<0.05; for EC50: Homo sapiens, HL-60, 24 h, read-out: AP50 (50% induction of apoptosis), Caspase 3 activity assay (C3)
Method in brief: as §4

[12] = tested on: KG1a; assay: Cell cycle analysis, propidium iodide flow cytometry; type: cell-based, human; conditions: IC50 dose, 24 h; for Percentage of cells in G0/G1 phase of cell cycle (significant accumulation): vehicle control G0/G1 = 44.6%
Method in brief: as §1

[13] = tested on: K562; assay: NucView caspase 3 activity assay by flow cytometry; type: cell-based, human; conditions: for EC50: Homo sapiens, K562, 24 h, read-out: AP50 (50% induction of apoptosis), Caspase 3 activity assay (C3); for The lowest dose of polyphenols at which there was a significant induction of apoptosis compared to the vehicle control: K562, caspase 3 activity, 24 h, p<0.05
Method in brief: as §4

[14] = tested on: KG1a; assay: CellTiter-Glo luminescent cell viability assay; type: cell-based, human; conditions: 24 h; for IC50: Homo sapiens, KG-1a, read-out: IC50 (50% inhibition of cellular proliferation); for The lowest dose of polyphenols at which there was a significant inhibition of cell proliferation compared to the vehicle control: KG1a, doses 0, 2, 10, 50, 250, 500 µM, p<0.05
Method in brief: as §2

[15] = tested on: U937; assay: CellTiter-Glo luminescent cell viability assay; type: cell-based, human; conditions: U937, 24 h, doses 0, 2, 10, 50, 250, 500 µM, p<0.05
Method in brief: as §2

[16] = tested on: U937; assay: Cell cycle analysis, propidium iodide flow cytometry; type: cell-based, human; conditions: U937, IC50 dose, 24 h; vehicle control G0/G1 = 44.03%
Method in brief: as §1

[17] = tested on: JURKAT; assay: Hoechst 33342 nuclear morphological analysis of apoptosis; type: cell-based; conditions: Homo sapiens, 24 h, read-out: AP50 (50% induction of apoptosis), Hoechst 33342 staining (Hoe)
Method in brief: as §3

[18] = tested on: HL60; assay: CellTiter-Glo luminescent cell viability assay; type: cell-based, human; conditions: HL60, 24 h, doses 0, 2, 10, 50, 250, 500 µM, p<0.05
Method in brief: as §2

[19] = tested on: non-tumor cells (CD34+); assay: Hoechst 33342 nuclear morphological analysis of apoptosis; type: cell-based; conditions: 24 h, read-out: AP50 (50% induction of apoptosis), Hoechst 33342 staining (Hoe)
Method in brief: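 CD34+ cells treated 24 h across the IC25–IC50 range, then pelleted (400 g, 4 °C) and fixed in 4% paraformaldehyde/PBS. Cytospins were air-dried and stained with 10 μg/ml Hoechst 33342 for 10 min in the dark, then viewed by fluorescence microscopy. 200 cells were scored per sample as % apoptotic nuclei (shrinkage, blebbing, chromatin condensation, apoptotic bodies). AP50 = concentration giving 50% apoptosis.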

[20] = tested on: JURKAT; assay: CellTiter-Glo luminescent cell viability assay; type: cell-based, human; conditions: 24 h, doses 0, 2, 10, 50, 250, 500 µM, p<0.05
Method in brief: as §2

[21] = tested on: JURKAT; assay: NucView caspase 3 activity assay by flow cytometry; type: cell-based, human; conditions: 24 h; for EC50: Homo sapiens, Jurkat, read-out: AP50 (50% induction of apoptosis), Caspase 3 activity assay (C3); for The lowest dose of polyphenols at which there was a significant induction of apoptosis compared to the vehicle control: JURKAT, caspase 3 activity, p<0.05
Method in brief: as §4

[22] = tested on: MOLT-3; assay: Cell cycle analysis, propidium iodide flow cytometry; type: cell-based, human; conditions: MOLT-3, IC50 dose, 24 h; for Percentage of cells in G0/G1 phase of cell cycle (significant accumulation): vehicle control G0/G1 = 64.5%
Method in brief: as §1

[23] = tested on: HL60; assay: Hoechst 33342 nuclear morphological analysis of apoptosis; type: cell-based; conditions: Homo sapiens, HL-60, 24 h, read-out: AP50 (50% induction of apoptosis), Hoechst 33342 staining (Hoe)
Method in brief: as §3

[24] = tested on: CCRF-CEM; assay: as above; type: cell-based; conditions: Homo sapiens, 24 h, read-out: AP50 (50% induction of apoptosis), Hoechst 33342 staining (Hoe)
Method in brief: as §3

| EC50 [8] | EC50 [9] | EC50 [10] | EC50 [11] | EC50 [13] | EC50 [17] | Compound | The lowest dose of polyphenols at which there was a significant inhibition of cell proliferation compared to the vehicle control [2] | EC50 [4] | The lowest dose of polyphenols at which there was a significant induction of apoptosis compared to the vehicle control [4] | Phase of cell cycle accumulation [5] | The lowest dose of polyphenols at which there was a significant inhibition of cell proliferation compared to the vehicle control [6] | Cell cycle arrest in non-tumour control cells [7] | The lowest dose of polyphenols at which there was a significant induction of apoptosis compared to the vehicle control [10] | The lowest dose of polyphenols at which there was a significant induction of apoptosis compared to the vehicle control [11] | The lowest dose of polyphenols at which there was a significant induction of apoptosis compared to the vehicle control [13] | IC50 [14] | The lowest dose of polyphenols at which there was a significant inhibition of cell proliferation compared to the vehicle control [14] | The lowest dose of polyphenols at which there was a significant inhibition of cell proliferation compared to the vehicle control [15] | Percentage of cells in G0/G1 phase of cell cycle (significant accumulation) [16] | The lowest dose of polyphenols at which there was a significant inhibition of cell proliferation compared to the vehicle control [18] | also measured |
| --- | --- | --- | --- | --- | --- | --- | --- | --- | --- | --- | --- | --- | --- | --- | --- | --- | --- | --- | --- | --- | --- |
| 195 µM | 360 µM | 50 µM | 185 µM | > 250 µM | 130 µM | O=C1c2cccc(O)c2C(=O)c2c(O)cc(CO)cc21 [Aloe - Emodin, Aloe-emodin] | 50 µM | > 250 µM | 250 µM | S-phase | 50 µM | No Arrest <500µM | 50 µM | 50 µM | 50 µM | 310 µM | 50 µM | 50 µM | G0/G1 =53% | 50 µM | Percentage of cells in S phase of cell cycle (significant accumulation) [1]: S =35%; Percentage of cells in G0/G1 phase of cell cycle (significant accumulation) [3]: G0/G1 =52%; Percentage of cells in G0/G1 phase of cell cycle (significant accumulation) [12]: G0/G1 =50%; EC50 [19]: > 500 µM; The lowest dose of polyphenols at which there was a significant inhibition of cell proliferation compared to the vehicle control [20]: 50 µM; EC50 [21]: 50 µM; The lowest dose of polyphenols at which there was a significant induction of apoptosis compared to the vehicle control [21]: 50 µM; Percentage of cells in G0/G1 phase of cell cycle (significant accumulation) [22]: G0/G1 = 68%; EC50 [23]: 190 µM; EC50 [24]: 150 µM |
| 130 µM | 235 µM | 45 µM | 84 µM | 150 µM | 90 µM | O=c1cc(-c2ccc(O)cc2)oc2cc(O)cc(O)c12 [Apigenin] | 10 µM | > 250 µM | 250 µM | S-phase | 10 µM | No Arrest ≤250µM | 50 µM | 50 µM | 10 µM | 500 µM | 10 µM | 10 µM | G0/G1 =59% | 10 µM | Percentage of cells in G0/G1 phase of cell cycle (significant accumulation) ([1]; vehicle control G0/G1 = 56.8%): G0/G1=67%; Percentage of cells in G2/M phase of cell cycle (significant accumulation) ([3]; vehicle control G2/M = 26.4%): G2/M =32%; Percentage of cells in S phase of cell cycle (significant accumulation) ([12]; vehicle control S = 34.6%): S = 50%; EC50 [19]: > 500 µM; The lowest dose of polyphenols at which there was a significant inhibition of cell proliferation compared to the vehicle control [20]: 50 µM; EC50 [21]: 35 µM; The lowest dose of polyphenols at which there was a significant induction of apoptosis compared to the vehicle control [21]: 50 µM; Percentage of cells in S phase of cell cycle (significant accumulation) ([22]; vehicle control S = 24.8%): S =35%; EC50 [23]: 129 µM; EC50 [24]: 100 µM |
| 32 µM | > 500 µM | 150 µM | 175 µM | > 250 µM | 30 µM | O=c1cc(-c2ccccc2)oc2cc(O)cc(O)c12 [Chrysin] | 250 µM | > 250 µM | 250 µM | G0/G1 phase | 50 µM | No Arrest <250µM | 50 µM | 50 µM | 250 µM | 335 µM | 250 µM | 50 µM | G0/G1 =70% | 50 µM | Percentage of cells in S phase of cell cycle (significant accumulation) [1]: S =45.5%; Percentage of cells in G0/G1 phase of cell cycle (significant accumulation) [3]: G0/G1 =52.1%; Percentage of cells in G0/G1 phase of cell cycle (significant accumulation) [12]: G0/G1 =50%; EC50 [19]: > 500 µM; The lowest dose of polyphenols at which there was a significant inhibition of cell proliferation compared to the vehicle control [20]: 50 µM; EC50 [21]: 40 µM; The lowest dose of polyphenols at which there was a significant induction of apoptosis compared to the vehicle control [21]: 50 µM; Percentage of cells in G0/G1 phase of cell cycle (significant accumulation) [22]: G0/G1 =69.3%; EC50 [23]: 75 µM; EC50 [24]: 40 µM |
